# Reference: ChEMBL document CHEMBL1147035, “Synthesis and in vitro evaluation of targeted tetracycline derivatives: effects on inhibition of matrix metalloproteinases” (Bioorg Med Chem, 2007)
# The source made the active and inactive calls. The rule behind the calls is not given here.
# What was measured:
# Stromelysin-1 = Stromelysin-1 (Homo sapiens, UniProt P08254); experiment: Inhibition of human MMP3
# Summary of the method: (§1)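 Human pro-enzymes activated with 2 mM APMA at 37 °C (MMP-2 30 min; MMP-3, MMP-8 1 h), then preincubated 30 min at 37 °C with inhibitor diluted from 10^-3 to 10^-6 M. Substrates: Mca-RPKPYA-Nva-WMK(Dnp)-NH2 for MMP-3; Dnp-Pro-Cha-Gly-Cys(ME)-His-Ala-Lys(Nma)-NH2 for MMP-2 and MMP-8. Incubated 6 h at 37 °C; fluorescence read at ex 340/em 440 nm. Triplicates; IC50 from 3 central linear points.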
# Neutrophil collagenase = Neutrophil collagenase (Homo sapiens, UniProt P22894); experiment: Inhibition of human MMP8; summary of the method: as §1
# Oryctolagus cuniculus [1] = species on record: Oryctolagus cuniculus; experiment: (§2) Reduction of IL1-beta plus […]-induced proteoglycan degradation in rabbit articular cartilage at 200 uM relative to control; format: functional
# Summary of the method: (§3)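 Rabbit articular cartilage fragments were prelabelled with 35SO4 and washed. They were then cultured 24 h with 1 ng/mL rmIL-1β, with or without compound, and moved to 5×10^-4 M APMA for another 24 h. Fragments were digested with papain, and the % radioactivity released to the medium was counted. Means ± sem, n = 8/group; ANOVA with Dunnett's test.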
# Collagenase 3 = Collagenase 3 (Homo sapiens, UniProt P45452); experiment: Inhibition of human MMP13
# Summary of the method: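 Human pro-MMP-13 (2 µg/mL in developing buffer) activated with 2 mM APMA for 1 h at 37 °C, then stopped on ice. Enzyme preincubated 30 min at 37 °C with compound (serial 1/10 dilutions from DMSO stocks), then incubated 6 h at 37 °C with fluorogenic substrate Dnp-Pro-Cha-Gly-Cys(ME)-His-Ala-Lys(Nma)-NH2. Fluorescence read at ex 340/em 440 nm, in triplicate. IC50 from 3 points in the linear range of % control fluorescence.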
# [2] = biological target: 72 kDa type IV collagenase (Homo sapiens, UniProt P08253); experiment: Inhibition of human MMP2; summary of the method: as §1
# SW1353 = experiment: Inhibition of IL-1-beta-induced MMP13 production in human SW1353 cells at 50 uM; format: functional, cell-based
# Summary of the method: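 SW-1353 human chondrosarcoma cells grown to confluence in Ham's F12 with 10% FBS, then serum-free medium with 0.1% BSA for 24 h. Cells pretreated 30 min with DMSO vehicle or compound (6×10^-6 to 5×10^-5 M), then stimulated with rmIL-1β 10 ng/mL for 24 h. Total secreted MMP-13 (pro plus mature) in medium measured by ELISA.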
# Oryctolagus cuniculus [3] = species on record: Oryctolagus cuniculus; experiment: (§4) Inhibition of IL1-beta plus […]-induced proteoglycan degradation in rabbit articular cartilage at 100 uM relative to control; format: functional
# Summary of the method: (§5)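 Rabbit articular cartilage fragments prelabeled with 35SO4 and washed. Incubated 24 h with or without 1 ng/mL rmIL-1β, with or without compound. Fragments then moved to 5×10^-4 M APMA for 24 h and digested in papain. Radioactivity counted by liquid scintillation. Degradation = media cpm/(media + tissue cpm) ×100. Means ± sem, n = 8/group.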
# [4] = Inhibition of IL-1-beta-induced collagen degradation in rabbit articular cartilage at 100 uM in presence of plasmin relative to control; format: functional, Oryctolagus cuniculus; parameters: scale not given: the % may be the effect or the level left
# Summary of the method: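 Non-radiolabeled rabbit articular cartilage fragments cultured 48 h with or without 10 ng/mL IL-1β plus 0.1 U/mL EACA- and Lys-free plasmin, with or without compound. Media and tissue hydrolyzed in 6 M HCl at 110 °C for 12 h. Hydroxyproline measured colorimetrically; degradation = media OH-Pro/(media + tissue OH-Pro) ×100. Means ± sem, n = 8/group; ANOVA with Dunnett's test.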
# [5] = as §4; format: functional, Oryctolagus cuniculus; parameters: scale not given: the % may be the effect or the level left; summary of the method: as §5
# [6] = as §2; format: functional, Oryctolagus cuniculus; parameters: scale not given: the % may be the effect or the level left; summary of the method: as §3
# Neutrophil collagenase, sequence (P22894 whole entry): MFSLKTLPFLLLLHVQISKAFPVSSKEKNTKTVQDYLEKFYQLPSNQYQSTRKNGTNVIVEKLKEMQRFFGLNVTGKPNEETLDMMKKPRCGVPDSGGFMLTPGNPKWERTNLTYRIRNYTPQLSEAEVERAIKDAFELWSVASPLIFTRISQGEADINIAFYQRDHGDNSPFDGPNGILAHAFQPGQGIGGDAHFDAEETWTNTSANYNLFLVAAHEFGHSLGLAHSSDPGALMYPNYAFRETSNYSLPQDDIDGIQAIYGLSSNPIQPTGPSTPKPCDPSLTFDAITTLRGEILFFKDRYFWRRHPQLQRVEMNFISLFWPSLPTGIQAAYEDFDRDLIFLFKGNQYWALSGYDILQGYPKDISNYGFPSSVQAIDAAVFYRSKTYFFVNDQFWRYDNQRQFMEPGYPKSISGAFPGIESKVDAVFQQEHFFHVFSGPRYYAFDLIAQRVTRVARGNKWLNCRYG
# Stromelysin-1, sequence (P08254 whole entry): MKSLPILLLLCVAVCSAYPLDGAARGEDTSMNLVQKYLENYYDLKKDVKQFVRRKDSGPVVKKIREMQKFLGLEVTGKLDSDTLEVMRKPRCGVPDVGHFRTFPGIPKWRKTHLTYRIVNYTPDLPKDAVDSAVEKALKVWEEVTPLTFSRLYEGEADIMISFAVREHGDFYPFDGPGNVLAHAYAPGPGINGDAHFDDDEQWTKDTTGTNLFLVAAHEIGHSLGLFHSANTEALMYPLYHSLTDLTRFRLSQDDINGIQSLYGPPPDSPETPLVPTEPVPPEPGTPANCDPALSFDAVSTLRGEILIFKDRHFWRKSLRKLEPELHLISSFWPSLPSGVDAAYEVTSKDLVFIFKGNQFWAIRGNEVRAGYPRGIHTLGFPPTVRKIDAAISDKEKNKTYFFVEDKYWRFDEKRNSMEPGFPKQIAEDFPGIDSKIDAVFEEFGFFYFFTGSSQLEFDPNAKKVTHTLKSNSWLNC
# 72 kDa type IV collagenase, sequence (P08253 whole entry): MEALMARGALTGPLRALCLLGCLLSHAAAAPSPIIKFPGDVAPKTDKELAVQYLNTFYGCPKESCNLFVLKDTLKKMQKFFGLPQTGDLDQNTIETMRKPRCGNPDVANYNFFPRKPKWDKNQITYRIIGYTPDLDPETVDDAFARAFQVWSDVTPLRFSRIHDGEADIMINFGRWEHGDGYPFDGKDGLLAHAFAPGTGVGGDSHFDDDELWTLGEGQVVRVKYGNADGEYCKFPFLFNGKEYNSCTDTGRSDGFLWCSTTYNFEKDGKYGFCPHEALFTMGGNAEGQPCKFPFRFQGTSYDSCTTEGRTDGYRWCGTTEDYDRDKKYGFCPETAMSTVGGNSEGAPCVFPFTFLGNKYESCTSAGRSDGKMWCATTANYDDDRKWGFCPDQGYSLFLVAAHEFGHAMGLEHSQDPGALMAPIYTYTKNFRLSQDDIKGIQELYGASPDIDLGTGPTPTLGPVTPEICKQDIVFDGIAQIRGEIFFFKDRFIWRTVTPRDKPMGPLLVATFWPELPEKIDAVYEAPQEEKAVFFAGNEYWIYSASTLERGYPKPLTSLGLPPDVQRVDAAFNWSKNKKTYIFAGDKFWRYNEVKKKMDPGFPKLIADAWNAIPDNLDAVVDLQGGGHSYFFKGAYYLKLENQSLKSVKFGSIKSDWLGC
SMILES,IC50 (Stromelysin-1) [µM],IC50 (Neutrophil collagenase) [µM],Activity (Oryctolagus cuniculus [1]),IC50 (Collagenase 3) [µM],IC50 [2] [µM],Activity (SW1353),Activity (Oryctolagus cuniculus [3]),Activity [4] [%],Activity [5] [%],Activity [6] [%]
C[C@@]1(O)c2cccc(O)c2C(=O)C2=C(O)[C@]3(O)C(=O)C(C(N)=O)=C(O)[C@@H]([N+](C)(C)C)C3CC21 (stereo partly specified),150,110,inactive,120,140,inactive,–,–,–,–
C[C@H]1c2cccc(O)c2C(=O)C2=C(O)[C@]3(O)C(=O)C(C(N)=O)=C(O)[C@@H]([N+](C)(C)C)C3[C@H](O)C21.[I-] (stereo partly specified),81,11,–,4.9,7.7,inactive,inactive,66,–,–
"C[C@H]1c2cccc(O)c2C(=O)C2=C(O)[C@]3(O)C(=O)C(C(N)=O)=C(O)[C@@H](N(C)C)[C@@H]3C(O)[C@@H]21.O (single isomer, unassigned) [DOXYCYCLINE]",25,31,–,40,24,Active,–,89,8,–
CN(C)[C@@H]1C(O)=C(C(N)=O)C(=O)[C@@]2(O)C(O)=C3C(=O)c4c(O)cccc4[C@@](C)(O)[C@H]3C[C@@H]12 [TETRACYCLINE],140,180,–,180,220,Active,–,–,–,29
